Several values for one entry are separate records, joined by “and”; a condition that tells them apart may be missing. Identical values can stand only once. Entries after “also recorded” stand apart in the source; their conditions may differ. Like-named read-outs stand apart in the source and are kept apart here.
Tests used:
P. falciparum CQ^S-3D7 [1] = test: Growth inhibition assay; assay type: cell-based, Plasmodium falciparum; settings: for inhibition at 10 µM: 3D7, 10 μM; for IC50: one intra-erythrocytic cycle
[2] = biological target: recombinant 6xHis-CDPK1 protein (rPfCDPK1) (Plasmodium falciparum, UniProt P62344); test: Microscale thermophoresis; assay type: binding
Chain of recombinant 6xHis-CDPK1 protein (rPfCDPK1) (P62344 whole entry): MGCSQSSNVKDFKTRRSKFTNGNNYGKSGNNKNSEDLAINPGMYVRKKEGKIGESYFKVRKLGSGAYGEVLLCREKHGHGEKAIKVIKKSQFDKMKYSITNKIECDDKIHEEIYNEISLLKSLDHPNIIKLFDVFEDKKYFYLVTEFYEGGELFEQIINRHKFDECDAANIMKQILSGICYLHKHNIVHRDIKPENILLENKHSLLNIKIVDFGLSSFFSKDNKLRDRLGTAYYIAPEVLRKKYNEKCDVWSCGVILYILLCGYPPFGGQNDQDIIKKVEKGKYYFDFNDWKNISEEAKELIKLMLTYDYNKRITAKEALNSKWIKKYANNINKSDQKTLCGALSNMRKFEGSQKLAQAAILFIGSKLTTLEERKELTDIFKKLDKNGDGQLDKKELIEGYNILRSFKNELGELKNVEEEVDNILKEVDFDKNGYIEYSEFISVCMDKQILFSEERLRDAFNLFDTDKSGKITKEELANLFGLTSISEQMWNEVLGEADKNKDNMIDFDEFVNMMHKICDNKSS
Outline: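 Recombinant 6xHis-PfCDPK1 (10 μM) in HEPES-NaCl (pH 7.5) with 0.05 % Tween-20 was labelled with 30 μM cysteine-reactive red maleimide dye for 30 min at RT in the dark. It was then column-purified, keeping fractions below 1000 fluorescence counts. Test compound was serially titrated (4.8 nM–80 μM or 2.4 nM–40 μM) against constant labelled protein and premixed 10 min at RT in the dark. MST was run at RT, 20 % LED and 40 % MST power.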

rPfCDPK1 = rPfCDPK1 (Plasmodium falciparum, UniProt P62344); test: In vitro kinase assay; assay type: biochemical
Chain of rPfCDPK1 (P62344 whole entry): as above
Outline: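 100 ng 6xHis-CDPK1 per reaction in 100 mM Tris-Cl pH 7.4, 50 mM MgCl2, 2.5 mM DTT, 2.5 mM MnCl2, with or without Ca2+ (2.5 mM EGTA). Dephosphorylated bovine casein substrate. Enzyme pre-incubated with test compound (1 or 5 µM) for 20 min at RT. ATP-started reaction run 1 h at 30 °C. ADP formation read by ADP-Glo luminescence.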

[3] = test system: mammalian kinome (HepG2 lysate); test: In vitro kinase assay with HepG2 lysate; assay type: biochemical, human; settings: HepG2 cytosolic fraction; 1 and 5 μM
Outline: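 HepG2 cells (10^7) were lysed for 1 h at 4 °C in 20 mM Tris (pH 7.7), 0.5 % NP-40, 200 mM NaCl, 50 mM NaF, 0.2 mM orthovanadate, protease inhibitors and 0.1 % 2-mercaptoethanol. The lysate was spun at 13,000 rpm for 10 min. Kinase activity of the supernatant was measured by ADP-Glo luminescence with test compound at 1 and 5 μM.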

P. falciparum CQ^R-RKL-9 = test: Growth inhibition assay; assay type: cell-based, Plasmodium falciparum
CQ^S-3D7 P. falciparum = test: Growth progression analysis / blood stage-specific effect; assay type: cell-based, Plasmodium falciparum
[4] = test system: hemozoin in synchronized ring-stage parasites; test: Hemozoin assay; assay type: cell-based, Plasmodium falciparum; settings: 10 μM; 30 h
Outline: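 P. falciparum cultures were synchronized at ring stage, held at 6 % parasitemia, and treated with test compound for 30 h in triplicate. Cells were then treated with 2.5 % SDS in 0.1 M sodium bicarbonate (pH 8.8) for 10 min at RT and centrifuged. The pellet was resuspended in 5 % SDS/50 mM NaOH for 30 min. Monomeric heme was read as A405 minus A750.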

Hemolytic activity = assay type: cell-based, human; settings: human, red blood cell suspension (10 %, v/v), pH 7.4
Outline: (§1)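 Washed human RBCs (10 %, v/v) were resuspended in PBS (pH 7.4) and incubated with test compound at 1.5–800 μM for 1 h at 37 °C. After centrifugation, supernatant absorbance was read at 415 nm. RBCs treated with 1 % (v/v) Triton X-100 were the positive control. Run in triplicate.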

human RBCs = test: Hemolytic activity; assay type: cell-based; settings: 1.5–800 μM
Outline: as §1

MTT cytotoxicity assay [5] = assay type: cell-based, human; settings: human, HEK293 cells
Outline: (§2)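 Cells were seeded in DMEM with 10 % FBS (HEK293 2 × 10^4 per well; HepG2 10^4 per well) and incubated overnight at 37 °C in 5 % CO2. Test compound was added at 2.5–600 μM (HEK293) or 2–500 μM (HepG2) for 24 h at 37 °C, with untreated cells as control. MTT was added (stock 5 mg/mL in PBS), formazan was dissolved in DMSO, and absorbance read at 570 nm. Run in triplicate.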

HEK293 cells = test: MTT cytotoxicity assay; assay type: cell-based, human; settings: HEK293; 2.5–600 μM
Outline: as §2

MTT cytotoxicity assay [6] = assay type: cell-based, human; settings: human, HepG2 cells
Outline: as §2

HepG2 cells = test: MTT cytotoxicity assay; assay type: cell-based, human; settings: HepG2; 2–500 μM
Outline: as §2

PfCDPK1 = settings: cited from earlier work
P. falciparum CQ^S-3D7 [7] = settings: stated IC50 of the standard drug, used as positive control; ref not given; cited from earlier work
[8] = Plasmodium falciparum, CQ^S-3D7
[9] = Plasmodium falciparum, 3D7, CQ^S-3D7

For `O=C(/C=C/c1cn(Cc2cn(-c3ccnc4cc(Cl)ccc34)nn2)c2ccccc12)c1cccc(Br)c1` [7f, (E)-1-(3-bromophenyl)-3-(1-((1-(7-chloroquinolin-4-yl)-1H-1,2,3-triazol-4-yl)methyl)-1H-indol-3-yl)prop-2-en-1-one], the inhibition at 10 µM (P. falciparum CQ^S-3D7 [1]; [8]) was greater than 50%.
For `O=C(/C=C/c1cn(Cc2cn(-c3ccnc4cc(Cl)ccc34)nn2)c2ccccc12)c1ccccc1Cl` [7h, (E)-1-(2-chlorophenyl)-3-(1-((1-(7-chloroquinolin-4-yl)-1H-1,2,3-triazol-4-yl)methyl)-1H-indol-3-yl)prop-2-en-1-one], the inhibition at 10 µM (P. falciparum CQ^S-3D7 [1]; [8]) was greater than 50%.
For `COc1ccccc1C(=O)/C=C/c1cn(Cc2cn(-c3ccnc4cc(Cl)ccc34)nn2)c2ccccc12` [7l, (E)-3-(1-((1-(7-chloroquinolin-4-yl)-1H-1,2,3-triazol-4-yl)methyl)-1H-indol-3-yl)-1-(2-methoxyphenyl)prop-2-en-1-one], the IC50 (P. falciparum CQ^S-3D7 [1]; [9]) was 2.4 µM, the Kd [2] was 17.3 µM and the “PI of PfCDPK1 (inhibition of phosphorylation activity)” value (rPfCDPK1; 1 μM) was 71.9%. The “inhibition of host kinase activity in words” value [3] was “no inhibition of the host kinase activity”.
Molecule `COc1ccc(C(=O)/C=C/c2cn(Cc3cn(-c4ccnc5cc(Cl)ccc45)nn3)c3ccccc23)cc1` [7n, (E)-3-(1-((1-(7-chloroquinolin-4-yl)-1H-1,2,3-triazol-4-yl)methyl)-1H-indol-3-yl)-1-(4-methoxyphenyl)prop-2-en-1-one] has an inhibition at 10 µM (P. falciparum CQ^S-3D7 [1]; [8]) greater than 50%.
For `O=C(/C=C/c1cn(Cc2cn(-c3ccnc4cc(Cl)ccc34)nn2)c2ccccc12)c1cccs1` [7p, (E)-3-(1-((1-(7-chloroquinolin-4-yl)-1H-1,2,3-triazol-4-yl)methyl)-1H-indol-3-yl)-1-(thiophen-2-yl)prop-2-en-1-one], the inhibition at 10 µM (P. falciparum CQ^S-3D7 [1]; [8]) was greater than 50%.
Molecule `Cc1ccccc1C(=O)/C=C/c1cn(Cc2cn(-c3ccnc4cc(Cl)ccc34)nn2)c2ccccc12` [7r, (E)-3-(1-((1-(7-chloroquinolin-4-yl)-1H-1,2,3-triazol-4-yl)methyl)-1H-indol-3-yl)-1-o-tolylprop-2-en-1-one] has an IC50 (P. falciparum CQ^S-3D7 [1]; CQ^S-3D7) of 1.8 µM, an inhibition at 10 µM (P. falciparum CQ^S-3D7 [1]; [8]) greater than 50% and an IC50 (P. falciparum CQ^S-3D7 [1]; [9]) of 3.5 µM. The IC50 (P. falciparum CQ^R-RKL-9; CQ^R-RKL-9, one intra-erythrocytic cycle) was 2.7 µM, the “Resistance Index (RI)” value (P. falciparum CQ^R-RKL-9; IC50 CQ^R-RKL-9/CQ^S-3D7) was 1.49 and the “intra-erythrocytic progression: stage affected” value (CQ^S-3D7 P. falciparum) was “effective against the mature stages of the parasite”. The “growth progression, morphology” value (CQ^S-3D7 P. falciparum; ring stage treated at IC50 concentration, 40 and 56 h post-treatment) was “stuck at the trophozoite stage with altered morphology”, the “free monomeric heme (control-free heme)” value [4] was 48.8% and 48% and the hemolysis at 1 h, 50 µM (Hemolytic activity) was 2.3%. For the same molecule, the hemolysis at 1 h, 800 µM (Hemolytic activity) was 5.9%, the “hemolytic activity in words” value (human RBCs) was “no significant lysis; also recorded: no apparent hemolytic activity” and the viability at 24 h, 100 µM (MTT cytotoxicity assay [5]) was greater than 90%. For the same molecule, the cytotoxicity in words (HEK293 cells) was “non-cytotoxic”, the viability at 24 h, 100 µM (MTT cytotoxicity assay [6]) was greater than 90% and the cytotoxicity in words (HepG2 cells) was “non-cytotoxic”. The Kd [2] was 7.2 µM, the inhibition at 1 µM (rPfCDPK1; read-out: PI of PfCDPK1 (inhibition of phosphorylation activity), 1 μM) was 45.5% and the inhibition at 5 µM (rPfCDPK1; read-out: PI of PfCDPK1 (inhibition of phosphorylation activity), 5 μM) was 43.8%. For the same molecule, the “inhibition of host kinase activity in words” value [3] was “no inhibition of the host kinase activity; also recorded: no inhibitory effect on the human kinome; also recorded: no inhibitory effect on the human kinases”.
In the case of `CCCCCC(=O)NCCc1c[nH]c2ccccc12` [A, N-[2-(1H-indol-3-yl)ethyl]hexanamide], the “PfCDPK1 inhibition potency in words” value (PfCDPK1) is listed as “sub-micromolar potency”.
In the case of `CCN(CC)CCCC(C)Nc1ccnc2cc(Cl)ccc12` (stereo not drawn) [CQ, chloroquine], the IC50 (P. falciparum CQ^S-3D7 [7]) is listed as 0.025 µM.
With `O=Cc1cn(Cc2cn(-c3ccnc4cc(Cl)ccc34)nn2)c2ccccc12` [compound 9, 1-((1-(7-chloroquinolin-4-yl)-1H-1,2,3-triazol-4-yl)methyl)-1H-indole-3-carbaldehyde] the “growth inhibition in words” value (P. falciparum CQ^S-3D7 [1]; at the tested concentration, CQ^S 3D7) was “poor inhibition; also recorded: not a good inhibitor”.
